Assay results reported in ChEMBL document CHEMBL2384906, “Biological activity, design, synthesis and structure activity relationship of some novel derivatives of curcumin containing sulfonamides” (Eur J Med Chem, 2013).
Values after ≈ are worked out from the molar mass of the structure shown. Active and inactive are the calls of the source. The rule behind the calls is not given here.

How the values were obtained:
[1] = tested on: Staphylococcus aureus; test: Antimicrobial activity against Staphylococcus aureus ATCC 11632 after 24 hrs by broth micro serial dilution method; assay type: functional; details: ATCC 11632, 24 h
Procedure, shortened: (§1)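 This was broth microdilution in autoclaved Mueller-Hinton broth. 150 µL of compound per well was serially diluted […], and 50 µL of test organism was added. Plates were incubated 24 h at 37 °C and optical density was read.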

[2] = tested on: HCT-116; test: Cytotoxicity against human HCT116 cells after 24 hrs by MTT assay; assay type: functional, cell-based
Procedure, shortened: (§2)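 The MTT assay seeded 5 × 10⁴ cells per well and grew them 24 h in RPMI 1640 with compound at 2.5–200 µM. Medium without cells was the blank and adriamycin the positive control. MTT was added for 4 h at 37 °C, formazan was solubilised, and absorbance was read at 570 nm. IC50 is the concentration that cuts viability 50% against untreated cells.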

[3] = tested on: Aspergillus niger; test: Antifungal activity against Aspergillus niger MTCC 1108 assessed as zone of inhibition at 20 uM after 48 hrs by disc diffusion method; assay type: functional; details: MTCC 1108, 48 h, read-out: IZ
Procedure, shortened: (§3)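 Spores from 4-day potato dextrose agar cultures, suspended in sterile water at 1.5 × 10⁵ CFU/mL. 0.2 mL was spread on potato dextrose agar. 5 mm filter-paper discs soaked with test compound were laid on the lawn. Incubation was 48 h at 28 °C, then the inhibition zone was measured in mm. Fluconazole was the positive control and acetone the negative control.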

[4] = tested on: QG-56; test: Cytotoxicity against human QG56 cells after 24 hrs by MTT assay; assay type: functional, cell-based; procedure, shortened: as §2
[5] = tested on: Bacillus cereus; test: Antimicrobial activity against Bacillus cereus MTCC 7350 after 24 hrs by broth micro serial dilution method; assay type: functional; details: MTCC 7350, 24 h; procedure, shortened: as §1
[6] = tested on: Curvularia lunata; test: Antifungal activity against Curvularia lunata MTCC 581 assessed as zone of inhibition at 20 uM after 48 hrs by disc diffusion method; assay type: functional; details: MTCC 581, 48 h, read-out: IZ; procedure, shortened: as §3
[7] = tested on: Pseudomonas aeruginosa; test: Antimicrobial activity against Pseudomonas aeruginosa ATCC 15499 assessed as diameter of inhibition zone at 20 uM after 24 hrs by Kirby -Baur disc diffusion method; assay type: functional
Procedure, shortened: (§4)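 Kirby-Bauer disc diffusion was used. Acetone stocks (160 µM) were serially doubled down to 80, 40 and 20 µM. 4 µL of each went onto 5 mm sterile paper discs, which were dried 30 min at 50 °C. Inoculum was 1.5 × 10⁸ CFU/mL diluted to 3 × 10² CFU/mL, and 50 µL was spread on Mueller-Hinton agar. After 24 h at 37 °C the inhibition-zone diameter was measured. Ciprofloxacin served as positive control.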

[8] = tested on: Aspergillus niger; test: Antifungal activity against Aspergillus niger MTCC 1108 after 48 hrs; assay type: functional; details: MTCC 1108, 48 h
[9] = tested on: Escherichia coli; test: Antimicrobial activity against Escherichia coli ATCC 35218 assessed as diameter of inhibition zone at 20 uM after 24 hrs by Kirby -Baur disc diffusion method; assay type: functional; details: ATCC 35218, 24 h, read-out: DIZ; procedure, shortened: as §4
[10] = tested on: Aspergillus flavus; test: Antifungal activity against Aspergillus flavus MTCC 1021 assessed as zone of inhibition at 20 uM after 48 hrs by disc diffusion method; assay type: functional; procedure, shortened: as §3
[11] = tested on: Staphylococcus aureus; test: Antimicrobial activity against Staphylococcus aureus ATCC 11632 assessed as diameter of inhibition zone at 20 uM after 24 hrs by Kirby -Baur disc diffusion method; assay type: functional; details: ATCC 11632, 24 h, read-out: DIZ; procedure, shortened: as §4
[12] = tested on: Trichoderma viride; test: Antifungal activity against Trichoderma viride MTCC 1107 after 48 hrs; assay type: functional; details: MTCC 1107, 48 h
[13] = tested on: Escherichia coli; test: Antimicrobial activity against Escherichia coli ATCC 35218 assessed as diameter of inhibition zone at 80 uM after 24 hrs by Kirby -Baur disc diffusion method; assay type: functional; details: ATCC 35218, 24 h, read-out: DIZ; procedure, shortened: as §4
[14] = tested on: Staphylococcus aureus; test: Antimicrobial activity against Staphylococcus aureus ATCC 11632 assessed as diameter of inhibition zone at 40 uM after 24 hrs by Kirby -Baur disc diffusion method; assay type: functional; details: ATCC 11632, 24 h, read-out: DIZ; procedure, shortened: as §4
[15] = tested on: Aspergillus flavus; test: Antifungal activity against Aspergillus flavus MTCC 1021 assessed as zone of inhibition at 80 uM after 48 hrs by disc diffusion method; assay type: functional; details: MTCC 1021, 48 h, read-out: IZ; procedure, shortened: as §3
[16] = tested on: Salmonella typhi; test: Antimicrobial activity against Salmonella typhi ATCC 23564 assessed as diameter of inhibition zone at 80 uM after 24 hrs by Kirby -Baur disc diffusion method; assay type: functional, Salmonella enterica subsp. enterica serovar Typhi; details: Salmonella enterica, ATCC 23564, 24 h; read-out: DIZ
[17] = tested on: Trichoderma viride; test: Antifungal activity against Trichoderma viride MTCC 1107 assessed as zone of inhibition at 80 uM after 48 hrs by disc diffusion method; assay type: functional; details: MTCC 1107, 48 h, read-out: IZ; procedure, shortened: as §3
[18] = tested on: Trichoderma viride; test: Antifungal activity against Trichoderma viride MTCC 1107 assessed as zone of inhibition at 20 uM after 48 hrs by disc diffusion method; assay type: functional; details: MTCC 1107, 48 h, read-out: IZ; procedure, shortened: as §3
[19] = tested on: HepG2; test: Cytotoxicity against human HepG2 cells after 24 hrs by MTT assay; assay type: functional, cell-based; procedure, shortened: as §2
[20] = tested on: Bacillus cereus; test: Antimicrobial activity against Bacillus cereus MTCC 7350 assessed as diameter of inhibition zone at 80 uM after 24 hrs by Kirby -Baur disc diffusion method; assay type: functional; details: MTCC 7350, 24 h, read-out: DIZ; procedure, shortened: as §4
[21] = tested on: Escherichia coli; test: Antimicrobial activity against Escherichia coli ATCC 35218 assessed as diameter of inhibition zone at 40 uM after 24 hrs by Kirby -Baur disc diffusion method; assay type: functional; details: ATCC 35218, 24 h, read-out: DIZ; procedure, shortened: as §4
[22] = tested on: Curvularia lunata; test: Antifungal activity against Curvularia lunata MTCC 581 assessed as zone of inhibition at 40 uM after 48 hrs by disc diffusion method; assay type: functional; details: MTCC 581, 48 h, read-out: IZ; procedure, shortened: as §3
[23] = tested on: Escherichia coli; test: Antimicrobial activity against Escherichia coli ATCC 35218 after 24 hrs by broth micro serial dilution method; assay type: functional; details: ATCC 35218, 24 h; procedure, shortened: as §1
[24] = tested on: Salmonella typhi; test: Antimicrobial activity against Salmonella typhi ATCC 23564 assessed as diameter of inhibition zone at 20 uM after 24 hrs by Kirby -Baur disc diffusion method; assay type: functional, Salmonella enterica subsp. enterica serovar Typhi; details: Salmonella enterica, ATCC 23564, 24 h; read-out: DIZ
[25] = tested on: Bacillus cereus; test: Antimicrobial activity against Bacillus cereus MTCC 7350 assessed as diameter of inhibition zone at 40 uM after 24 hrs by Kirby -Baur disc diffusion method; assay type: functional; details: MTCC 7350, 24 h, read-out: DIZ; procedure, shortened: as §4
[26] = tested on: Staphylococcus aureus; test: Antimicrobial activity against Staphylococcus aureus ATCC 11632 assessed as diameter of inhibition zone at 80 uM after 24 hrs by Kirby -Baur disc diffusion method; assay type: functional; details: ATCC 11632, 24 h, read-out: DIZ; procedure, shortened: as §4
[27] = tested on: Pseudomonas aeruginosa; test: Antimicrobial activity against Pseudomonas aeruginosa ATCC 15499 assessed as diameter of inhibition zone at 80 uM after 24 hrs by Kirby -Baur disc diffusion method; assay type: functional; details: ATCC 15499, 24 h, read-out: DIZ; procedure, shortened: as §4
[28] = tested on: Aspergillus niger; test: Antifungal activity against Aspergillus niger MTCC 1108 assessed as zone of inhibition at 80 uM after 48 hrs by disc diffusion method; assay type: functional; details: MTCC 1108, 48 h, read-out: IZ; procedure, shortened: as §3
[29] = tested on: Mus musculus; test: Antiinflammatory activity in mouse assessed as inhibition of carrageenan-induced increase in paw volume at 200 mg/kg administered 1 hr prior to carrageenan challenge measured after 3 hrs relative to control; assay type: functional
Procedure, shortened: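 Mice were fasted 2 h and placed in groups of five. Controls received saline i.p. Phenylbutazone was given at 100 mg/kg i.p., curcumin at 200 mg/kg i.p., and derivatives at 200 mg/kg. After 1 h, 0.1 mL of 1% carrageenan in saline was injected subplantar into the right hind paw. Paw volume was followed by plethysmometer for 3 h, and % inhibition was calculated as (Vc − Vt)/Vc × 100.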

[30] = tested on: Trichoderma viride; test: Antifungal activity against Trichoderma viride MTCC 1107 assessed as zone of inhibition at 40 uM after 48 hrs by disc diffusion method; assay type: functional; details: MTCC 1107, 48 h, read-out: IZ; procedure, shortened: as §3
[31] = tested on: Bacillus cereus; test: Antimicrobial activity against Bacillus cereus MTCC 7350 assessed as diameter of inhibition zone at 20 uM after 24 hrs by Kirby -Baur disc diffusion method; assay type: functional; details: MTCC 7350, 24 h, read-out: DIZ; procedure, shortened: as §4
[32] = tested on: Pseudomonas aeruginosa; test: Antimicrobial activity against Pseudomonas aeruginosa ATCC 15499 after 24 hrs by broth micro serial dilution method; assay type: functional; details: ATCC 15499, 24 h; procedure, shortened: as §1
[33] = tested on: Aspergillus flavus; test: Antifungal activity against Aspergillus flavus MTCC 1021 assessed as zone of inhibition at 40 uM after 48 hrs by disc diffusion method; assay type: functional; details: MTCC 1021, 48 h, read-out: IZ; procedure, shortened: as §3
[34] = tested on: Salmonella typhi; test: Antimicrobial activity against Salmonella typhi ATCC 23564 assessed as diameter of inhibition zone at 40 uM after 24 hrs by Kirby -Baur disc diffusion method; assay type: functional, Salmonella enterica subsp. enterica serovar Typhi; details: Salmonella enterica, ATCC 23564, 24 h; read-out: DIZ
[35] = tested on: Salmonella typhi; test: Antimicrobial activity against Salmonella typhi ATCC 23564 after 24 hrs by broth micro serial dilution method; assay type: functional, Salmonella enterica subsp. enterica serovar Typhi; details: Salmonella enterica, ATCC 23564, 24 h
[36] = tested on: Aspergillus flavus; test: Antifungal activity against Aspergillus flavus MTCC 1021 after 48 hrs; assay type: functional; details: MTCC 1021, 48 h
[37] = tested on: Curvularia lunata; test: Antifungal activity against Curvularia lunata MTCC 581 after 48 hrs; assay type: functional; details: MTCC 581, 48 h
[38] = tested on: Curvularia lunata; test: Antifungal activity against Curvularia lunata MTCC 581 assessed as zone of inhibition at 80 uM after 48 hrs by disc diffusion method; assay type: functional; details: MTCC 581, 48 h, read-out: IZ; procedure, shortened: as §3
[39] = tested on: HeLa; test: Cytotoxicity against human HeLa cells after 24 hrs by MTT assay; assay type: functional, cell-based; procedure, shortened: as §2
[40] = tested on: Aspergillus niger; test: Antifungal activity against Aspergillus niger MTCC 1108 assessed as zone of inhibition at 40 uM after 48 hrs by disc diffusion method; assay type: functional; details: MTCC 1108, 48 h, read-out: IZ; procedure, shortened: as §3
[41] = tested on: Pseudomonas aeruginosa; test: Antimicrobial activity against Pseudomonas aeruginosa ATCC 15499 assessed as diameter of inhibition zone at 40 uM after 24 hrs by Kirby -Baur disc diffusion method; assay type: functional; details: ATCC 15499, 24 h, read-out: DIZ; procedure, shortened: as §4

COc1ccc(NS(=O)(=O)c2ccc(/N=C(/C=C(O)/C=C/c3ccc(O)c(OC)c3)\C=C\c3ccc(O)c(OC)c3)cc2)nn1
MIC [1]: 20 µM (≈ 12.6 µg/mL)
IC50 [2]: 25 µM
zone of inhibition at 20 µM [3]: 10 mm
IC50 [4]: 25 µM
MIC [5]: 20 µM (≈ 12.6 µg/mL)
zone of inhibition at 20 µM [6]: 12 mm
diameter of the inhibition zone (DIZ) [7]: inactive
MIC [8]: 40 µM (≈ 25.2 µg/mL)
zone of inhibition at 20 µM [9]: 16 mm
inhibition zone (IZ) [10]: inactive
zone of inhibition at 20 µM [11]: 9 mm
MIC [12]: 20 µM (≈ 12.6 µg/mL)
zone of inhibition at 80 µM [13]: 21 mm
zone of inhibition at 40 µM [14]: 14 mm
zone of inhibition at 80 µM [15]: 10 mm
zone of inhibition at 80 µM [16]: 19 mm
zone of inhibition at 80 µM [17]: 19 mm
zone of inhibition at 20 µM [18]: 12 mm
IC50 [19]: 25 µM
zone of inhibition at 80 µM [20]: 14 mm
zone of inhibition at 40 µM [21]: 18 mm
zone of inhibition at 40 µM [22]: 15 mm
MIC [23]: 20 µM (≈ 12.6 µg/mL)
zone of inhibition at 20 µM [24]: 13 mm
zone of inhibition at 40 µM [25]: 11 mm
zone of inhibition at 80 µM [26]: 17 mm
zone of inhibition at 80 µM [27]: 14 mm
zone of inhibition at 80 µM [28]: 14 mm
inhibition in vivo at 200 mg/kg [29]: 35.4%
zone of inhibition at 40 µM [30]: 16 mm
zone of inhibition at 20 µM [31]: 9 mm
MIC [32]: 20 µM (≈ 12.6 µg/mL)
zone of inhibition at 40 µM [33]: 9 mm
zone of inhibition at 40 µM [34]: 16 mm
MIC [35]: 20 µM (≈ 12.6 µg/mL)
MIC [36]: > 80 µM
MIC [37]: 20 µM (≈ 12.6 µg/mL)
zone of inhibition at 80 µM [38]: 18 mm
IC50 [39]: 50 µM
zone of inhibition at 40 µM [40]: 14 mm
zone of inhibition at 40 µM [41]: 10 mm
